Bioassay records (PubChem BioAssay)
HSP90 inh = HSP90 refolding inhibition in rabbit reticulocyte lysate; inhibition, % at 5.6 µM; AID 1789; actives 0.91% (n = 290,000); luciferase refolding luminescence, 3 h;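 active = inhibition above the screen-wide mean plus 3 SD, computed separately per campaign, cut at about 16% in these data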;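 also: 0% = DMSO wells and 100% = 60 µM geldanamycin wells; inhibitors lower the luminescence because luciferase stays unfolded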
FLuc act counter = firefly luciferase counter-screen for stimulation assays; P08659; 200,000 tested, under 10 active; ATPlite luciferase biochemical, luminescence, 10 min; 0 = ATP-free wells, 1 = DMSO control; activation factor at 10 µM;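 active = luciferase activation factor, scaled between plate controls, of at least 2 with compound at 10 µM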
Target sequence (P08659 whole entry, looked up): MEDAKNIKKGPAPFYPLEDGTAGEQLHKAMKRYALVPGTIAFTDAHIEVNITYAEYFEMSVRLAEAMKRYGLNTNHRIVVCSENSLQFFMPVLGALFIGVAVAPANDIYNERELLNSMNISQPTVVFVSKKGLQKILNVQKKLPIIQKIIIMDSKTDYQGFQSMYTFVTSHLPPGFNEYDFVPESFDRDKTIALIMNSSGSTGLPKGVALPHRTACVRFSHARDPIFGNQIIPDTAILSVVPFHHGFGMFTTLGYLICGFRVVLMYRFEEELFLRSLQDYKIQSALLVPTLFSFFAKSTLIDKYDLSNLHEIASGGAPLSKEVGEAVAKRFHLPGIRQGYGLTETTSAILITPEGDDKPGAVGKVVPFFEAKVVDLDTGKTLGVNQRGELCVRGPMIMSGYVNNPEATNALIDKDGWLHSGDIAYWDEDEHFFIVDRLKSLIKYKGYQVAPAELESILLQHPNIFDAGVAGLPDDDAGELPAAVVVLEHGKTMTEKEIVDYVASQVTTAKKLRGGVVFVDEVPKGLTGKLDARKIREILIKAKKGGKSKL
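System: cell-free luciferase reagent; medium: PBS as buffer for the ATP substrate; doses: test compounds dosed from 2 mM stocks in 100% DMSO; incubation: 10 min, room temperature; measured by: luminescence from luciferase reaction; read-out: luciferase activation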
FLuc inh counter = Photinus pyralis luciferase inhibition counter-screen. P08659. ATPLite firefly luciferase biochemical luminescence, 10 min. inhibition, % at 10 µM. actives 1.5% (n = 200,000). AID 1006;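 active = inhibition above about 50% when tested at 10 µM, limit read from the data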
PPC-1+TRAIL kill = compounds killing PPC-1 cancer cells with TRAIL present (potentiator screen, no TRAIL-free arm); PPC-1 cells + TRAIL, ATPLite viability luminescence; AID 1443; cell killing (% activity), % at 4 µM or 5 µM; actives 0.41% (n = 220,000);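 active = cell killing above 50% in the first pass at 4 µM, then a duplicate retest at 5 µM averaging 50% or more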;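 also: plate controls were cells with TRAIL plus DMSO for no effect and medium-only wells lacking cells for full effect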
C8 TRAIL sens = sensitizes caspase-8 expressing cells to TRAIL | inhibition (viability loss, TRAIL sensitization), % at 10 µM | actives 1% (n = 360,000) | NB7+C8 cells + TRAIL, ATPlite viability luminescence;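 active = compounds causing at least 50% loss of cell viability in the single-dose screen, relative to plate controls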
PPC-1 tox = kills PPC-1 cells. shares compounds with PPC-1+TRAIL kill. actives 50% (n = 1,200). cytotoxicity, % at 5 µM. AID 1447. PPC-1 viability, ATPlite luminescence, overnight;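 active = reconfirmed compounds whose average cytotoxicity reaches 50% or more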;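 also: 0% = DMSO-treated cells and 100% = wells holding medium but no cells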
* = called active by the depositor; x = no result shown. An excerpt weighted towards active compounds, which were near 2% of everything screened.

SMILES	HSP90 inh	FLuc act counter	FLuc inh counter	PPC-1+TRAIL kill	C8 TRAIL sens	PPC-1 tox
CCOc1ccc(Nc2nc(N)nc(CCl)n2)cc1	10	x	x	95*	92*	93*
Cc1ccc(NC(=S)NC(=O)C2CCCC2)cc1C	-4	x	x	x	-15	x
O=c1[nH]c(/C=C/c2cccc3ccccc23)nc2ccccc12	4	1	-2	-4	-2	x
Cc1cc(C)n(Cc2ccc(C(=O)O)cc2)n1	1	1.1	-6	1	-10	x
CCOc1ccc2nc(NC(=O)c3ccccn3)sc2c1	7	x	x	84*	82*	81*
Clc1ccc(-c2nc(-c3ccccn3)no2)cc1Cl	-4	0.1	88*	66*	78*	64*
COc1ccccc1CC(=O)NCCN1CCCCC1	3	x	x	x	2	x
COc1ccc(NC(=O)C2CC(=O)N=C(N)S2)cc1 (stereo unspecified)	0	1.1	-6	-7	-14	x
O=C(c1ccco1)N1CCN(c2nc(C3CC3)nc3c2nnn3Cc2ccccc2Cl)CC1	3	1	-5	13	-3	4
COCCCNC(=O)c1csc([C@@H]2O[C@H](CO)[C@H](O)[C@H](O)[C@H]2O)n1	x	x	x	x	-5	x
O=C(Cc1cccs1)N=Nc1c(O)[nH]c2ccc(Br)cc12	0	x	x	-8	7	x
NC(=S)N/N=C/c1ccccc1[N+](=O)[O-]	3	1	1	16	-5	x
Cc1cc(-c2ccccc2)nc(N2CCC(C(=O)NCC3CCCCC3)CC2)n1	-1	x	x	x	x	x
CCCCCCCn1c2c(c(=N)c3ccccc31)CCC2	-1	1.1	-6	18	60*	17
CC1CC(=O)Nc2ccccc2N1C(=O)Nc1ccc(F)cc1 (stereo unspecified)	5	x	x	13	-13	10
c1ccc(N2CCN(c3nc4cc5c(cc4s3)OCO5)CC2)cc1	1	0.7	29	26	17	x
Cc1ccc2nc(NC(=O)CN3C(=O)C4CC=CCC4C3=O)sc2c1 (stereo unspecified)	-2	0.8	22	9	3	21
Nc1[nH]n(-c2ccccc2)c(=O)c1N=Nc1ccc2c(c1)OCCO2	-3	0.2	76*	45	55*	42
COc1ccc(N/N=C(/N=Nc2nc(C)cc(=O)[nH]2)c2ccccc2)cc1	-2	0.3	73*	61*	53*	58*
O=C(CN1C(=O)C2(OCCCO2)c2ccccc21)NCc1ccccc1	1	1.1	-6	7	-5	1
O=Nc1c2cc(-c3ccccc3)[nH]nc-2c2ccccc12	11	0.1	87*	74*	72*	75*
Cc1ccc(-n2nnc(-c3cc4ccccc4nc3Cl)n2)cc1	-5	0.9	12	18	-6	x
CC(C)(C)NC(=O)C(c1ccc(C#N)cc1)n1c(=O)c(-c2cc3ccccc3[nH]2)nc2ccccc21 (stereo unspecified)	x	x	x	x	8	x
CCN(CC(=O)Nc1c(F)cccc1F)C(=O)CCCN1C(=O)c2cccc3cccc(c23)C1=O	x	x	x	x	11	x
Nc1ccc(-c2nc3ccccc3s2)cn1	-4	x	x	x	24	x
SMILES	HSP90 inh	FLuc act counter	FLuc inh counter	PPC-1+TRAIL kill	C8 TRAIL sens	PPC-1 tox
COc1cccc(C(O)c2ncc(-c3ccccc3)[nH]2)c1 (stereo unspecified)	x	x	x	x	3	x
Cc1ccc(C=C2C=C(c3ccccc3)OC2=O)cc1	x	x	x	x	-15	x
COc1ccc(Cl)cc1-c1nc(SCC(=O)N(C)CCC#N)n[nH]1	3	1	-4	-10	-5	-10
COc1ccc(-c2cc(C(=O)OCC(=O)c3c(N)n(C)c(=O)n(C)c3=O)c3ccccc3n2)cc1	-2	0.9	14	20	16	x
CCCOc1ccc(-c2nnc(-c3ccco3)o2)cc1	9	0.2	77*	46	55*	44
CC(C)(C)c1ccc(-c2cc(C(=O)NNC(=O)Nc3ccccc3)c3ccccc3n2)cc1	3	0.2	77*	64*	68*	61*
CCC1CCc2c(sc(NC(=O)CSc3nc(-c4ccco4)cc(C(F)(F)F)n3)c2C#N)C1 (stereo unspecified)	3	1	-5	1	-1	6
COc1ccc(/C=C\C(=O)c2c(O)ccc3c(C)cc(=O)oc23)cc1OC	-2	1	-4	4	-5	x
CSc1cccc(NC(=O)/C=C/c2ccccc2)c1	-5	0.6	42	25	26	x
C[C@H]1CN(S(=O)C(C)(C)C)[C@H](CCO)/C1=C\CCO (stereo partly specified)	x	x	x	x	-1	x
